Results taken from ChEMBL document CHEMBL1124636, “3,4-Dihydro-2H-1-benzopyran-2-carboxylic acids and related compounds as leukotriene antagonists” (J Med Chem, 1989).

Legend:
Cavia porcellus [1] = assay: (§1) Inhibition of leukotriene D4 induced bronchoconstriction in anesthetized guinea pigs after aerosol administration as 1% solution; type: functional, organism-based
Outline: (§2)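 Guinea pigs given propranolol 0.1 mg/kg iv 5 min before 5-min ultrasonic nebulizer exposure to aqueous, NaOH-neutralized drug (% w/v) or distilled water, breathing spontaneously. LTD4 50 µg/kg iv 30 s after exposure; tracheal pressure change.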

Cavia porcellus [2] = assay: (§3) Inhibition of leukotriene D4 induced bronchoconstriction in anesthetized guinea pigs after intravenous administration at a dose of 10 mg/kg; type: functional; settings: for ED50: read-out: ID50 (the source's name)
Outline: (§4)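 Male Hartley guinea pigs, 400–600 g, urethane 2 g/kg ip, jugular cannula, propranolol 0.1 mg/kg iv 5 min before challenge, succinylcholine 1.2 mg/kg iv, ventilated. Vehicle or drug iv 30 s before LTD4 25 µg/kg iv; tracheal pressure change.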

[3] = test system: Cysteinyl leukotriene receptor (Cavia porcellus); assay: Inhibitory activity to block binding of [3H]leukotriene D4 to Cysteinyl leukotriene D4 receptor sites in homogenized guinea pig lung at 10 uM
Cavia porcellus [4] = assay: as §1; type: functional; outline: as §2
[5] = target: Cysteinyl leukotriene receptor (Cavia porcellus); assay: Inhibitory activity to block binding of [3H]leukotriene D4 to LTD4 receptor sites in homogenized guinea pig lung
[6] = test system: Cysteinyl leukotriene receptor (Cavia porcellus); assay: Inhibitory activity to block binding of [3H]leukotriene D4 to LTD4 receptor sites in homogenized guinea pig lung at 10 uM
[7] = target: T1, Cysteinyl leukotriene receptor 1 (Cavia porcellus, UniProt Q2NNR5); assay: Inhibitory activity of compound to block binding of [3H]leukotriene D4 to Cysteinyl leukotriene D4 receptor sites in homogenized guinea pig lung
T1 sequence (Q2NNR5 whole entry): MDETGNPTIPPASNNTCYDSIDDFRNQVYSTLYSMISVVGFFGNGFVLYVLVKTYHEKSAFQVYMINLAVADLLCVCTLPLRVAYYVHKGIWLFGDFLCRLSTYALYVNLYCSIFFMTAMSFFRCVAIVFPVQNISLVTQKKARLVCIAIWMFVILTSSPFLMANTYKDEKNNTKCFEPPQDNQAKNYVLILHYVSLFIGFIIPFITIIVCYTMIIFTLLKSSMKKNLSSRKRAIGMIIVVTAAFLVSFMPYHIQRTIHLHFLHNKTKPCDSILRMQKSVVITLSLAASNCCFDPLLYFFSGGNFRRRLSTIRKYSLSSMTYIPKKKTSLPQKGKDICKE
Outline: (§5)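 Lung from male Hartley guinea pigs (400–500 g), homogenized in sucrose/Tris pH 7.5 with protease inhibitors; 30000g membrane pellet in 10 mM PIPES pH 7.5, 50 mM NaCl. Binding: Tyrode, 0.1% BSA, 1 mM glycine, 1 mM cysteine, 3.5 nM [3H]LTD4, 100–200 µg protein, 20 °C, 30 min; glass-fiber filtration. Nonspecific with 10^-6 M LTD4. Triplicate screen at 10 µM; IC50 by linear regression.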

[8] = target: Dual specificity calcium/calmodulin-dependent 3',5'-cyclic nucleotide phosphodiesterase 1A (Bos taurus, UniProt P14100); assay: Inhibition of bovine heart Phosphodiesterase 1A
Rattus norvegicus = species on record: Rattus norvegicus; assay: Inhibitory activity to inhibit Inophore-induced arachidonic acid metabolism (inhibition of LTB4 formation) in rat; type: functional, organism-based
Outline: (§6)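 Rat peritoneal macrophages adhered 90 min at 37 °C, labeled with [14C]arachidonic acid 90 min, washed. Compound 30 min at 37 °C, then A23187 0.5 µM for 20 min. LTB4 and PGE2 in medium by radioimmunoassay.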

[9] = Inhibitory activity to inhibit Inophore-induced arachidonic acid metabolism (inhibition of PGE-2 formation) in rat; type: functional; outline: as §6
Cavia porcellus [10] = assay: Inhibition of leukotriene D4 induced bronchoconstriction in anesthetized guinea pigs after intravenous administration; type: functional; settings: read-out: ID50 (the source's name); outline: as §4
[11] = target: T2, Cysteinyl leukotriene receptor 1 (Cavia porcellus) (UniProt Q2NNR5); assay: as §1; settings: concentration not given here; outline: as §2
T2 sequence (whole entry): T1 sequence (Q2NNR5 whole entry)

[12] = target: T2, Cysteinyl leukotriene receptor 1 (Cavia porcellus); assay: as §3; type: organism-based; set-up: dose 10 mg/kg; outline: as §4
[13] = target: T2, Cysteinyl leukotriene receptor 1 (Cavia porcellus); assay: Inhibitory activity of compound to block binding of radiolabeled Cysteinyl leukotriene D4 receptor sites in homogenized guinea pig lung at 10 uM; outline: as §5
Cavia porcellus [14] = species on record: Cavia porcellus; assay: In vitro activity to inhibit SRS-A induced contraction of guinea pig ileum
Cavia porcellus [15] = species on record: Cavia porcellus; assay: In vitro activity to inhibit leukotriene D4 induced contraction of guinea pig trachea; type: functional; settings: read-out: pA2 (converted)
Outline: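 Guinea pig tracheal smooth muscle contracted by LTD4; pA2 and Schild slope reported.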

Cavia porcellus [16] = assay: In vivo guinea pig bronchoconstriction against leukotriene C4 when administered a compound dose (mg/kg) intravenously; type: functional; settings: Lung, iv, read-out: ID50 (the source's name)
Cavia porcellus [17] = assay: In vivo guinea pig bronchoconstriction against leukotriene D4 when administered a compound dose (mg/kg) intravenously; type: functional; settings: Lung, iv, read-out: ID50 (the source's name); outline: as §4
[18] = test system: Cysteinyl leukotriene receptor (Cavia porcellus); assay: Inhibitory activity of compound to block binding of radiolabeled leukotriene D4 to receptor sites in homogenized guinea pig lung at 10 uM

Dual specificity calcium/calmodulin-dependent 3',5'-cyclic nucleotide phosphodiesterase 1A, sequence (P14100 whole entry): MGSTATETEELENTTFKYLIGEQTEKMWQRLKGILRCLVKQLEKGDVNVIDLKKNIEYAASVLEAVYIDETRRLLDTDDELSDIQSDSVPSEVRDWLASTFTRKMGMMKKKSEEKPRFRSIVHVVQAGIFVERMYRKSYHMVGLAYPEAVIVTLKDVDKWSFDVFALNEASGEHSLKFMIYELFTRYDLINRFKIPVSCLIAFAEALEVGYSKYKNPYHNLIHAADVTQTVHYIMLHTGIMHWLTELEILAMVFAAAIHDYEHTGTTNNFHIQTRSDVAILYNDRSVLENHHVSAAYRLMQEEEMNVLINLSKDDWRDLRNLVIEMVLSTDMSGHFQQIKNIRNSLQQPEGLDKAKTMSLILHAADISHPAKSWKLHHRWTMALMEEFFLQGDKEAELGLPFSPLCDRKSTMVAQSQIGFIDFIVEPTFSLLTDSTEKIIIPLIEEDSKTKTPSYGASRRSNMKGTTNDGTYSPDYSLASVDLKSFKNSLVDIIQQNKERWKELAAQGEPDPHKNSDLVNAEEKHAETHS

| SMILES | inhibition in vivo at 10 mg/kg (Cavia porcellus [2]) [%] | inhibition [3] [%] | Inhibition (Cavia porcellus [4]) [%] | inhibition [6] [%] | other results |
| --- | --- | --- | --- | --- | --- |
| CCCc1c(OCCCCCOc2ccc3c(c2)OC(C(=O)O)CC3)ccc(C(C)=O)c1O (stereo not given) | 0 | 11 | 50 | – | IC50 (Cavia porcellus [1]): 1 % conc |
| CCCc1c(OCCC(C)(C)CCOc2cc3c(cc2C(C)=O)CCC(C(=O)O)O3)ccc(C(C)=O)c1O (stereo not given) | 15 | – | 23 | 68 | IC50 [5]: 7 µM |
| CCCc1c(OCCCCCOc2cc3c(cc2C(C)=O)CCC(CCC(=O)O)O3)ccc(C(C)=O)c1O (stereo not given) | 86 | – | 31 | 94 | ED50 (Cavia porcellus [2]): 5 mg/kg; IC50 [5]: 2 µM |
| CCCc1c(OCCCCCOc2cc3c(cc2C(C)=O)CCC(C(=O)O)C3)ccc(C(C)=O)c1O (stereo not given) | 51 | 65 | 23 | – | ED50 (Cavia porcellus [2]): 10 mg/kg; IC50 [7]: 7 µM |
| Cn1c(=O)c2[nH]cnc2n(C)c1=O [THEOPHYLLINE] | – | – | – | – | IC50 [8]: 500 µM |
| CC(C)C(C)c1nc2c(=O)[nH]c(=O)[nH]c2[nH]1 (stereo not given) | – | – | – | – | IC50 [8]: 100 µM |
| COc1ccc2c(c1)c(CC(=O)O)c(C)n2C(=O)c1ccc(Cl)cc1 [INDOMETHACIN] | – | – | – | – | IC50 (Rattus norvegicus): 60 µM; IC50 [9]: 0.1 µM |
| CCCc1c(OCCCCCOc2cc3c(cc2C(C)=O)CCC(C)(C(=O)O)O3)ccc(C(C)=O)c1O (stereo not given) | 50 | – | 85 | 64 | IC50 (Cavia porcellus [1]): 0.2 % conc; IC50 [5]: 6 µM; ED50 (Cavia porcellus [10]): 10 mg/kg |
| CCCc1c(OCCCCCOc2cc3c(cc2C(C)=O)CCC2(CCC(C(=O)O)CC2)O3)ccc(C(C)=O)c1O (stereo not given) | 32 | – | 83 | 81 | IC50 (Cavia porcellus [1]): 0.08 % conc; IC50 [5]: 4 µM |
| CCCc1c(OCCCCCOc2ccc3c(c2C(C)=O)OC(C(=O)O)CC3)ccc(C(C)=O)c1O (stereo not given) | 19 | – | 1 | 72 | IC50 [5]: 5 µM |
| CCCc1c(OCCCCCOc2c(C(C)=O)cc3c(c2CCC)OC(C(=O)O)CC3)ccc(C(C)=O)c1O (stereo not given) | – | – | – | – | inhibition [11]: 44% |
| CCCc1c(OCCCCc2nnn[nH]2)ccc(C(C)=O)c1O [TOMELUKAST] | 77 | – | 62 | – | IC50 (Cavia porcellus [1]): 0.4 % conc; ED50 (Cavia porcellus [10]): 5 mg/kg |
| CCCc1c(OCCCCCOc2cc3c(cc2Br)CCC(C(=O)O)O3)ccc(C(C)=O)c1O (stereo not given) | 13 | 57 | 0 | – | – |
| CCCc1c(OCCCOc2cc3c(cc2C(C)=O)CCC(C(=O)O)O3)ccc(C(C)=O)c1O (stereo not given) | 35 | 63 | 31 | – | IC50 [7]: 6 µM |
| CCCCCCCCCCCCc1ccccc1C(SCCC(=O)O)SCCC(=O)O | – | – | – | – | inhibition [12]: 29%; inhibition [11]: 39%; inhibition [13]: 24% |
| CCCc1c(OCc2ccccc2CCOc2cc3c(cc2C(C)=O)CCC(C(=O)O)O3)ccc(C(C)=O)c1O (stereo not given) | 24 | 26 | 12 | – | – |
| CCCc1c(O)c(C(C)=O)cc(Cl)c1OCCCCCOc1cc2c(cc1C(C)=O)CCC(C(=O)O)O2 (stereo not given) | 11 | 47 | 10 | – | – |
| CCCc1c(OCCCSc2ccc([C@@H](O)[C@H](C)CC(=O)O)cc2)ccc(C(C)=O)c1O [L-649923] | 72 | – | – | – | ED50 (Cavia porcellus [10]): 6 mg/kg |
| CC(=O)c1ccc(OCCCCCOc2cc3c(cc2C(C)=O)CCC(C(=O)O)O3)cc1O (stereo not given) | 85 | – | 0 | 0 | ED50 (Cavia porcellus [10]): 5 mg/kg |

| SMILES | inhibition in vivo at 10 mg/kg (Cavia porcellus [2]) [%] | inhibition [3] [%] | Inhibition (Cavia porcellus [4]) [%] | inhibition [6] [%] | other results |
| --- | --- | --- | --- | --- | --- |
| CCCc1c(OCCCCCCOc2cc3c(cc2C(C)=O)CCC(C(=O)O)O3)ccc(C(C)=O)c1O (stereo not given) | 66 | 96 | 36 | – | IC50 [7]: 5 µM; ED50 (Cavia porcellus [10]): 5 mg/kg |
| CCCc1c(OCCCCCCc2cc3c(cc2C(C)=O)CCC(C(=O)O)O3)ccc(C(C)=O)c1O (stereo not given) | 46 | 20 | 65 | – | IC50 (Cavia porcellus [1]): 0.3 % conc |
| CCCc1c(OCCCCCOc2cc3c(cc2Cl)CCC(C(=O)O)O3)ccc(C(C)=O)c1O (stereo not given) | 16 | – | 0 | 45 | – |
| CCCc1c(OCCCCCOc2cc3c(cc2C(C)=O)CC[C@H](C(=O)O)O3)ccc(C(C)=O)c1O | – | – | – | – | IC50 (Cavia porcellus [14]): 0.1 µM; Kb (Cavia porcellus [15]): 0.794 µM; ED50 (Cavia porcellus [16]): 6 mg/kg; ED50 (Cavia porcellus [17]): 4 mg/kg |
| CCCc1c(OCCCOc2cc(NC(=O)c3nn[nH]n3)c(C)cc2Cl)ccc(C(C)=O)c1O [CGP-35949] | 49 | – | – | 94 | IC50 [5]: 1 µM |
| O=S(=O)(Nc1cccc(OCc2ccc3ccccc3n2)c1)C(F)(F)F [RITOLUKAST] | 61 | – | – | – | ED50 (Cavia porcellus [10]): 4 mg/kg |
| CCCc1c(OCCCS(=O)(=O)c2ccc(C(=O)CCC(=O)O)cc2)ccc(C(C)=O)c1O [L-648051] | 73 | 0 | 70 | – | IC50 (Cavia porcellus [1]): 0.7 % conc; ED50 (Cavia porcellus [10]): 6 mg/kg |
| CCCc1c(OCCCCCOc2cc3c(cc2C(=O)CC)CCC(C(=O)O)O3)ccc(C(C)=O)c1O (stereo not given) | 7 | 52 | 60 | – | IC50 (Cavia porcellus [1]): 0.3 % conc |
| CCCc1c(OCCOCCOc2cc3c(cc2C(C)=O)CCC(C(=O)O)O3)ccc(C(C)=O)c1O (stereo not given) | 50 | 8 | 31 | – | ED50 (Cavia porcellus [10]): 10 mg/kg |
| CCCc1c(OCCCCCOc2cc3c(cc2C(C)=O)CC(C(=O)O)O3)ccc(C(C)=O)c1O (stereo not given) | 25 | 12 | 88 | – | IC50 (Cavia porcellus [1]): 0.04 % conc |
| COc1cc(C(=O)NS(=O)(=O)c2ccccc2)ccc1Cn1ncc2ccc(NC(=O)OC3CCCC3)cc21 [ICI-198615] | 100 | – | 99 | 98 | IC50 (Cavia porcellus [1]): 0.006 % conc; IC50 [5]: 0.001 µM; ED50 (Cavia porcellus [10]): 0.03 mg/kg |
| CCCc1c(OCCCCCOc2cc3c(cc2C(C)=O)CCC(CCCCC(=O)O)O3)ccc(C(C)=O)c1O (stereo not given) | 10 | – | – | 47 | – |
| CCCc1c(OCCCCOc2cc3c(cc2C(C)=O)CCC(C(=O)O)O3)ccc(C(C)=O)c1O (stereo not given) | 36 | 26 | 37 | – | – |
| CCCc1c(OCCCCCOc2cc3c(cc2C(C)=O)CCC(C(=O)NS(=O)(=O)c2ccccc2)O3)ccc(C(C)=O)c1O (stereo not given) | 26 | – | 53 | 87 | IC50 (Cavia porcellus [1]): 1 % conc; IC50 [5]: 2 µM |
| CCCc1c(OCCCCCOc2cc3c(cc2[N+](=O)[O-])CCC(C(=O)O)O3)ccc(C(C)=O)c1O (stereo not given) | 18 | – | 0 | 48 | – |
| O=C(O)CCSC(SCCC(=O)O)c1ccccc1CCCCCCCCc1ccccc1 | 20 | – | 58 | – | Inhibition [18]: 81% |
| CC(C)c1ccc2c(c1)c(SC(C)(C)C)c(CC(C)(C)C(=O)O)n2Cc1ccc(Cl)cc1 | – | – | – | – | IC50 (Rattus norvegicus): 0.2 µM; IC50 [9]: 5 µM |
| CCCc1c(OCCCCCOc2cc(OCC(=O)O)ccc2C(C)=O)ccc(C(C)=O)c1O | 20 | – | 46 | 65 | IC50 (Cavia porcellus [1]): 1 % conc; IC50 [5]: 5 µM |
| CCCc1c(OCc2cccc(COc3cc4c(cc3C(C)=O)CCC(C(=O)O)O4)c2)ccc(C(C)=O)c1O (stereo not given) | 20 | 60 | 28 | – | IC50 [7]: 7 µM |
